Assay results from different studies.
Lines come from different studies, so protocols differ.
Target: Histamine H2 receptor (HRH2, Homo sapiens, UniProt P25021)

CCCNc1nc2ccccc2n1Cc1ccc(Cl)cc1
inhibition (ligand displacement; 10 µM): 83.3%

O=C(c1ccc(F)cc1)N(Cc1ccccc1)C1CCCCC1
inhibition (cell-free assay; 10 µM): -3%

N=C(NCCCCCCCCCCCCN)NCCCc1c[nH]cn1
Emax (GTPγS binding; agonist; radiometric; cell membranes): 66%

Cc1nc(N)sc1CCCNC(=N)NCCCCCCCCNC(=N)NCCCc1sc(N)nc1C
Emax (GTPγS binding; agonist; radiometric; cell membranes): 52%

CCN(CC)c1ccc(C2Nc3ccc(C(=O)c4ccccc4)cc3NC3=C2C(=O)CC(C)(C)C3)cc1 (stereo not drawn)
inhibition (ligand displacement; radioligand; 10 µM): 38%

O=C(c1ccc(Cl)cc1)N(Cc1ccccc1)C1CCCCC1
inhibition (cell-free assay; 10 µM): -27.3%

COCCOc1nc(-c2ccc(Cl)nc2)nc2c1CN(C(=O)c1ncn3ccccc13)CC2
inhibition (ligand displacement; 10 µM): -0.24%

O=C(Nc1ccc(S(=O)(=O)N2CCC(Cl)CC2)cc1)c1ccc([N+](=O)[O-])o1
inhibition (ligand displacement; radioligand; 10 µM): 10%

CCN(Cc1ccccc1C(F)(F)F)C(=O)C1CCN(S(=O)(=O)c2ccc3[nH]ncc3c2)CC1
inhibition (ligand displacement; radioligand; 10 µM): 5%

N#Cc1ccc(Nc2ccc3[nH]c(=O)[nH]c3c2)c(Cl)c1
inhibition (cell-free assay; 10 µM): 2.26%

O=C1N=C(N2CCCCN2)S/C1=C\c1ccc(F)cc1O
inhibition (ligand displacement; radioligand; 10 µM): < 10%

N#Cc1cc(Cn2c(N3CCCC3)nc3ccccc32)ccc1F
inhibition (ligand displacement; 10 µM): 64.1%
